Laboratory results: ChEMBL document CHEMBL1134438, “Stepwise modulation of neurokinin-3 and neurokinin-2 receptor affinity and selectivity in quinoline tachykinin receptor antagonists” (J Med Chem, 2001)
pKi: −log10 of the molar value.

Tests used:
[1] = molecular target: T1, Substance-K receptor (Homo sapiens, UniProt P21452); experiment: Displacement of [125 I]-NKA binding to tachykinin receptor 2 in CHO membranes; assay type: cell membranes
T1 sequence (P21452 whole entry): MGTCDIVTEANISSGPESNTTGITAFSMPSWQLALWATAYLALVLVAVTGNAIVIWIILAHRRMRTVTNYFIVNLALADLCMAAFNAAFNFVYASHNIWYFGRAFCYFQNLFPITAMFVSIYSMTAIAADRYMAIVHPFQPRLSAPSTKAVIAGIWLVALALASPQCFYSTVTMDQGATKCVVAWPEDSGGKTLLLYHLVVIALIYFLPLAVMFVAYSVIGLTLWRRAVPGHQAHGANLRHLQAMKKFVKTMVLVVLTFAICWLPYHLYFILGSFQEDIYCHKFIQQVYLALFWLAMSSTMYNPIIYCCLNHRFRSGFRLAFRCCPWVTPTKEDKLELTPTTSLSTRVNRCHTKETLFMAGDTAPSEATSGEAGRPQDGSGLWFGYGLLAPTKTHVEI
Summary of the method: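 hNK-2-CHO crude membranes (~10 µg protein) were incubated with 0.15 nM [125I]-NKA for 90 min at 25 °C in Tris pH 7.4 buffer containing MnCl2, phosphoramidon and ovalbumin. Filtered through GF/C soaked in 0.1% PEI. Nonspecific binding defined with 0.5 µM cold NKA. Ki from IC50 by Cheng-Prusoff; duplicate curves, n = 3-5.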

[2] = Selectivity ratio (hNK-2/hNK-3) of the compound
[3] = molecular target: T2, Neuromedin-K receptor (Homo sapiens, UniProt P29371); experiment: Displacement of [125 I]-[MePhe]-NKB binding to hNK-3-CHO (Chinese hamster ovary) membranes
T2 sequence (P29371 whole entry): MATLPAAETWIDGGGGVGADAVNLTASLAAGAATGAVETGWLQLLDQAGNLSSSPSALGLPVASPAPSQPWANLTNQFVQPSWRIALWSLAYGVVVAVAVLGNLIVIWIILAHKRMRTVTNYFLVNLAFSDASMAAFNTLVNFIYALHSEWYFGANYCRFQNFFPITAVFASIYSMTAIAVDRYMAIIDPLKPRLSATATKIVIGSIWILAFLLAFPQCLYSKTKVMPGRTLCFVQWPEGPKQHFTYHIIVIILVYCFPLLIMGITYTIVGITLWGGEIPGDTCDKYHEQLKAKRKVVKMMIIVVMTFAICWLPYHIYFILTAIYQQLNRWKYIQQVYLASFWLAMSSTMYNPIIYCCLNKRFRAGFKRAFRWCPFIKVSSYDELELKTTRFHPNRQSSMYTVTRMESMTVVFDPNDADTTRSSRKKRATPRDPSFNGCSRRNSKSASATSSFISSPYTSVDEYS
Summary of the method: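 hNK-3-CHO crude membranes (~15 µg protein) were incubated with 0.15 nM [125I]-[MePhe7]-NKB in 50 mM Tris pH 7.4, 4 mM MnCl2, 1 µM phosphoramidon, 0.1% ovalbumin for 90 min at 25 °C. Filtered through BSA-presoaked GF/C, then scintillation counted. Nonspecific binding defined with 0.5 µM cold [MePhe7]-NKB. Ki from IC50 by Cheng-Prusoff; duplicates, n = 3-5.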

[4] = molecular target: Mu-type opioid receptor (Homo sapiens, UniProt P35372); experiment: Binding affinity towards human mu-opioid receptors in CHO (Chinese hamster ovary) cell lines; assay type: cell-based
Summary of the method: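 CHO cells stably expressing hMOR grown in serum-free suspension culture; membranes made by hypotonic lysis in 10 mM potassium phosphate pH 7.2 with 3 mM MgCl2. Binding run in triplicate at 10 µg/mL protein with 0.4-0.5 nM radioligand for 60 min at 30 °C. Nonspecific binding defined with 10 µM naloxone; filtration and scintillation counting. Duplicate concentration-response curves, n = 3-5 for potent compounds.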

[5] = molecular target: T2, Neuromedin-K receptor; experiment: (§1) Cellular functional antagonistic activity against NKB-induced [Ca2+] mobilization in HEK cells stably expressing the hNK-3 receptor; assay type: cell-based, HEK293; settings: read-out: pA2 (converted)
[6] = molecular target: T1, Substance-K receptor; experiment: Cellular functional antagonistic activity against NKA-induced [Ca2+] mobilization in HEK cells stably expressing the tachykinin receptor 2; settings: read-out: pA2 (converted)
[7] = molecular target: T3, Substance-K receptor (Homo sapiens) (UniProt P21452); experiment: as above; settings: HEK293
T3 sequence (whole entry): T1 sequence (P21452 whole entry)

[8] = molecular target: T4, Neuromedin-K receptor (Homo sapiens) (UniProt P29371); experiment: as §1; assay type: cell-based; settings: HEK293
T4 sequence (whole entry): T2 sequence (P29371 whole entry)

Mu-type opioid receptor, sequence (P35372 whole entry): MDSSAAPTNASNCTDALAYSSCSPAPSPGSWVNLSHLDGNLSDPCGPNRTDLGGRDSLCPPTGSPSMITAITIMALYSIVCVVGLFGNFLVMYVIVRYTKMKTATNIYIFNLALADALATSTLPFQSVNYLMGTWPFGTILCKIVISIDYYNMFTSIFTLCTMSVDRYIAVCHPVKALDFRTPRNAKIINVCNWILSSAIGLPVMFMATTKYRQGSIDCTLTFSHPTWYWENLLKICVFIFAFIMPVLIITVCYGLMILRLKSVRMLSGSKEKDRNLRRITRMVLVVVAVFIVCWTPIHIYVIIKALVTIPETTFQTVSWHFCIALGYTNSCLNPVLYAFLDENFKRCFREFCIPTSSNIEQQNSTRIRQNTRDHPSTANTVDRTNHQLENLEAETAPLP

Row | Structure (SMILES) | pKi [1] | Ratio [2] | pKi [3] | pKi [4] | Kb [5] [nM] | Kb [6] [nM] | Kb [7] [nM] | Kb [8] [nM]
1 | CCC(CC)NC(=O)c1c(CN2CCN(C(C)C)CC2)c(-c2ccccc2)nc2ccccc12 | 7.73 | 0.015 | 5.92 | – | – | – | – | –
2 | CC(C)[C@H](NC(=O)c1c(CN2CCN(C(C)C)CC2)c(-c2ccccc2)nc2ccccc12)c1ccccc1 | 8.82 | 1.2 | 8.92 | 6.92 | – | – | – | –
3 | CC(C)N1CCN(Cc2c(-c3ccccc3)nc3ccccc3c2C(=O)N[C@@H](C)C2CCCCC2)CC1 | 9.15 | 0.4 | 8.72 | 6.71 | – | – | – | –
4 | C[C@H](NC(=O)c1c(CN2CCOCC2)c(-c2ccccc2)nc2ccccc12)C1CCCCC1 | 8.21 | 1.3 | 8.34 | < 5.60 | – | – | – | –
5 | CC[C@H](NC(=O)c1c(O)c(-c2ccccc2)nc2ccccc12)c1ccccc1 [TALNETANT] | – | – | – | 5.73 | – | – | – | –
6 | C[C@H](NC(=O)c1c(CN2CCC(N3CCOCC3)CC2)c(-c2ccccc2)nc2ccccc12)C1CCCCC1 | 9.10 | 1 | 9.10 | < 5.60 | – | – | – | –
7 | CC[C@H](NC(=O)c1c(CN(C)C)c(-c2ccccc2)nc2ccccc12)c1ccccc1 | 6.76 | 78 | 8.66 | 5.77 | – | – | – | –
8 | CC[C@H](NC(=O)c1c(CN2CCCCC2)c(-c2ccccc2)nc2ccccc12)c1ccccc1 | 6.56 | 39 | 8.15 | < 5.60 | – | – | – | –
9 | C[C@H](NC(=O)c1c(CN2CCC(N)CC2)c(-c2ccccc2)nc2ccccc12)C1CCCCC1 | 7.48 | 1.1 | 7.51 | 5.75 | – | – | – | –
10 | CC(C)C(C)NC(=O)c1c(CN2CCN(C(C)C)CC2)c(-c2ccccc2)nc2ccccc12 (centres undefined) | 8.04 | 0.02 | 6.34 | – | – | – | – | –
11 | CC[C@H](NC(=O)c1c(CN2CCC(N3CCCCC3)CC2)c(-c2ccccc2)nc2ccccc12)c1ccccc1 | 8.34 | 3.1 | 8.82 | 6.04 | – | – | – | –
12 | CC[C@H](NC(=O)c1c(CN2CCN(C3CCCCC3)CC2)c(-c2ccccc2)nc2ccccc12)c1ccccc1 | 8.80 | 1.3 | 8.92 | 7.80 | – | – | – | –
13 | CC[C@H](NC(=O)c1c(CN2CCN(C(C)C)CC2)c(-c2ccccc2)nc2ccccc12)c1ccccc1 | – | 3.1 | – | 7.01 | – | – | – | –
14 | CC[C@H](NC(=O)c1c(CN2CCNCC2)c(-c2ccccc2)nc2ccccc12)c1ccccc1 | 7.65 | 4.7 | 8.33 | 6.69 | – | – | – | –
15 | CC(C)NC(=O)c1c(CN2CCN(C(C)C)CC2)c(-c2ccccc2)nc2ccccc12 | 6.09 | < 0.1 | < 4.92 | – | – | – | – | –
16 | CC(C)N1CCN(Cc2c(-c3ccccc3)nc3ccccc3c2C(=O)NC2CCCCC2)CC1 | 8.38 | 0.003 | 5.90 | 6.65 | – | – | – | –
17 | C[C@H](NC(=O)c1c(CN2CCC(N3CCCCC3)CC2)c(-c2ccccc2)nc2ccccc12)C(C)(C)C | 9.00 | 0.005 | 6.71 | ≤ 5.70 | – | – | – | –
18 | C[C@H](NC(=O)c1c(CN2CCNCC2)c(-c2ccccc2)nc2ccccc12)C1CCCCC1 | 8.62 | 0.7 | 8.47 | 6.76 | – | – | – | –
19 | CC(C)[C@H](NC(=O)c1c(CN(C)C)c(-c2ccccc2)nc2ccccc12)c1ccccc1 | 7.29 | 16 | – | < 5.60 | – | – | – | –
20 | C[C@H](NC(=O)c1c(CN2CCC(N3CCCCC3)CC2)c(-c2ccccc2)nc2ccccc12)C1CCCCC1 | 9.22 | 0.3 | 8.77 | 5.88 | 2 | 10 | 9.9 | 2.6
21 | CC(C)C(=O)N1CCN(Cc2c(-c3ccccc3)nc3ccccc3c2C(=O)N[C@@H](C)C2CCCCC2)CC1 | 8.92 | 0.9 | 8.85 | < 5.60 | – | – | – | –
